Laboratory results published in ChEMBL document CHEMBL1125887, “Nucleosides and nucleotides. 94. Radical deoxygenation of tert-alcohols in 1-(2-C-alkylpentofuranosyl) pyrimidines: synthesis of (2'S)-2'-deoxy-2'-C-methylcytidine, an antileukemic nucleoside” (J Med Chem, 1991).
Values after ≈ are worked out from the molar mass of the structure shown.

Tests used:
L1210 = assay: Concentration required for 50% inhibition of cell growth of L1210 leukemic cell lines in mouse.; format: functional, cell-based
Method in brief: (§1)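 MTT growth assay: each tumor cell line seeded at 1 × 10^4 cells/well and incubated with or without test compound for 72 h. MTT was then added and OD at 570 nm was read. % inhibition = [1 − OD(sample well)/OD(control well)] × 100. IC50 is the concentration in μg/mL giving 50% inhibition of cell growth.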

K562 = assay: Concentration required for 50% inhibition of cell growth of K562 leukemic cell lines in human.; format: functional, cell-based
Method in brief: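 Tumour cells seeded at 1 × 10^4/well were grown with or without test compound for 72 h. MTT was then added and OD at 570 nm read. % inhibition = [1 − OD(sample)/OD(control)] × 100. IC50 is the concentration in μg/mL giving 50% growth inhibition.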

PC-14 = assay: Concentration required for 50% inhibition of human lung squamous cell carcinoma PC14 solid cell lines.; format: functional, cell-based; method in brief: as §1
[1] = test system: KATO III stomach cancer cell line; assay: Concentration required for 50% inhibition of human […] carcinoma KATO III solid cell lines.; format: functional, cell-based; method in brief: as §1
MOLT-4 = assay: Concentration required for 50% inhibition of cell growth of MOLT-4 leukemic cell lines in human.; format: functional, cell-based; method in brief: as §1
HL-60 = assay: Concentration required for 50% inhibition of cell growth of HL60 leukemic cell lines in human.; format: functional, cell-based; method in brief: as §1
CCRF-CEM = assay: Concentration required for 50% inhibition of cell growth of CCRF CEM leukemic cell lines in human.; format: functional, cell-based; method in brief: as §1
T-24 = assay: Concentration required for 50% inhibition of human bladder transitional-cell carcinoma T24 solid cell lines.
PC10 = assay: Concentration required for 50% inhibition of human lung squamous cell carcinoma PC10 solid cell lines.; format: functional, cell-based; method in brief: as §1
TE-2 = assay: Concentration required for 50% inhibition of human […] squamous cell carcinoma TE2 solid cell lines.; format: functional, cell-based; method in brief: as §1
U-937 = assay: Concentration required for 50% inhibition of cell growth of U937 leukemic cell lines in human.; format: functional, cell-based; method in brief: as §1
SW480 = assay: Concentration required for 50% inhibition of human […] carcinoma SW 480 solid cell lines.; format: functional, cell-based; method in brief: as §1

`C[C@@H]1[C@H](O)[C@@H](CO)O[C@H]1n1ccc(N)nc1=O` gave an IC50 (L1210) of 40 µg/mL (≈ 166 µM).

In the case of `C[C@H]1[C@H](O)[C@@H](CO)O[C@H]1n1ccc(N)nc1=O`, the IC50 (K562) is reported as 2.2 µg/mL (≈ 9.12 µM), the IC50 (PC-14) is reported as greater than 100 µg/mL and the IC50 [1] is reported as greater than 100 µg/mL. For the same compound, the IC50 (MOLT-4) was 0.032 µg/mL (≈ 0.133 µM), the IC50 (L1210) was 0.26 µg/mL (≈ 1.08 µM) and the IC50 (HL-60) was 0.65 µg/mL (≈ 2.69 µM). For the same compound, the IC50 (CCRF-CEM) was 0.15 µg/mL (≈ 0.622 µM), the IC50 (T-24) was 1.1 µg/mL (≈ 4.56 µM) and the IC50 (PC10) was 81.8 µg/mL (≈ 339 µM). For the same compound, the IC50 (TE-2) was greater than 100 µg/mL, the IC50 (U-937) was 0.38 µg/mL (≈ 1.58 µM) and the IC50 (SW480) was greater than 100 µg/mL.

For `C[C@]1(O)[C@H](O)[C@@H](CO)O[C@H]1n1ccc(N)nc1=O`, the IC50 (L1210) was greater than 100 µg/mL.

For `C[C@@]1(O)[C@H](O)[C@@H](CO)O[C@H]1n1ccc(N)nc1=O`, the IC50 (L1210) was 12 µg/mL (≈ 46.6 µM).

Compound `Cc1cn([C@@H]2O[C@H](CO)C(O)[C@H]2C)c(=O)[nH]c1=O` (some centres not stated) has an IC50 (L1210) of 32 µg/mL (≈ 125 µM).

For `CC[C@@H]1C(O)[C@@H](CO)O[C@H]1n1ccc(N)nc1=O` (some centres not stated), the IC50 (L1210) was greater than 100 µg/mL.

Work on `Nc1ccn([C@@H]2O[C@H](CO)[C@@H](O)[C@@H]2O)c(=O)n1` [CYTARABINE] yielded an IC50 (PC-14) greater than 100 µg/mL, an IC50 [1] greater than 100 µg/mL and an IC50 (HL-60) greater than 0.1 µg/mL. It also gave an IC50 (T-24) greater than 100 µg/mL, an IC50 (PC10) greater than 100 µg/mL and an IC50 (TE-2) greater than 100 µg/mL. For the same compound, the IC50 (U-937) was 0.31 µg/mL (≈ 1.27 µM) and the IC50 (SW480) was greater than 100 µg/mL.

`O=c1[nH]cc(F)c(=O)[nH]1` [FLUOROURACIL] gave an IC50 (K562) of 3.8 µg/mL (≈ 29.2 µM) and an IC50 (PC10) greater than 100 µg/mL.
